Source: ChEMBL document CHEMBL4699633, “Total Syntheses of Prenylated Isoflavones from Erythrina sacleuxii and Their Antibacterial Activity: 5-Deoxy-3'-prenylbiochanin A and Erysubin F” (J Nat Prod, 2020)
≈ marks a conversion by molar mass, not a printed value.

Legend:
Listeria monocytogenes = experiment: Antibacterial activity against Listeria monocytogenes assessed as reduction in microbial growth measured every 5 mins for 24 hrs; format: functional
Plasmodium falciparum [1] = experiment: Antiplasmodial activity against chloroquine-resistant Plasmodium falciparum W2 by [3H]-hypoxanthine incorporation assay; format: functional, organism-based
Plasmodium falciparum [2] = experiment: Antiplasmodial activity against chloroquine-sensitive Plasmodium falciparum D6 by [3H]-hypoxanthine incorporation assay; format: functional, organism-based
Staphylococcus aureus [3] = experiment: Antibacterial activity against methicilin-resistant Staphylococcus aureus ATCC 43300 assessed as reduction in microbial growth after 18 hrs by agar dilution method; format: functional
How it was run: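 MRSA ATCC 43300 tested by standardized agar dilution. Compounds dissolved in DMSO and 2-fold serially diluted in solvent, then added to Mueller Hinton agar at 1% v/v DMSO final. Inoculum from overnight culture, photometrically adjusted. Plates incubated aerobically at 37 °C for 18 h. Vancomycin served as positive control. DMSO-only (1% v/v) plates served as negative control. Read-out was MIC.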

[4] = system: Salmonella enterica subsp. enterica; experiment: Antibacterial activity against Salmonella enterica subsp.enterica NCTC 13349 assessed as reduction in microbial growth after 18 hrs by agar dilution method; format: functional
How it was run: (§1)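 Agar dilution on Mueller Hinton agar; compounds dissolved in DMSO, 2-fold serial dilutions in solvent added to agar (DMSO 1% v/v final). Inocula from overnight cultures, adjusted photometrically. Plates incubated aerobically at 37 °C for 18 h. Vancomycin or ampicillin as positive controls, DMSO-only plates as negative controls.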

Escherichia coli = experiment: Antibacterial activity against Escherichia coli ATCC 25922 assessed as reduction in microbial growth after 18 hrs by agar dilution method; format: functional; how it was run: as §1
Candida albicans = experiment: Antifungal activity against Candida albicans ATCC 90028 assessed as reduction in microbial growth after 48 hrs by agar dilution method; format: functional
How it was run: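 Agar dilution in yeast extract peptone dextrose (YPD) agar; compounds in DMSO, 2-fold serial dilutions added to medium (DMSO 1% v/v final). Inoculum from overnight culture, adjusted photometrically. Plates incubated at 30 °C for 48 h. Amphotericin B as positive control, DMSO-only plates as negative control.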

Staphylococcus aureus [5] = experiment: Antibacterial activity against methicillin-resistant Staphylococcus aureus assessed as reduction in microbial growth after 24 hrs by two-fold serial dilution method; format: functional
[6] = system: Mycobacterium tuberculosis; experiment: Antimycobacterial activity against Mycobacterium tuberculosis; format: functional

## CC(C)=CCc1c(O)cc(O)c2c(=O)c(-c3ccc(O)cc3)coc12
Listeria monocytogenes
  MIC: > 148 µM

## COc1ccc(-c2coc3cc(O)ccc3c2=O)cc1CC=C(C)C
Plasmodium falciparum [1]
  IC50: 20 µM
Plasmodium falciparum [2]
  IC50: 20 µM
Staphylococcus aureus [3]
  MIC: > 155 µM
[4]
  MIC: > 190 µM
Escherichia coli
  MIC: > 95.1 µM
Candida albicans
  MIC: > 95.1 µM

## CC(C)=CCc1cc(-c2cc(=O)c3ccc(O)c(CC=C(C)C)c3o2)ccc1O
Staphylococcus aureus [3]
  MIC: 20.5 µM
[4]
  MIC: > 82 µM
Escherichia coli
  MIC: > 82 µM
Candida albicans
  MIC: > 82 µM

## C[C@@H]1[C@H](O)[C@@H](C)/C=C/C=C/C=C/C=C/C=C/C=C/C=C/[C@H](O[C@@H]2O[C@H](C)[C@@H](O)[C@H](N)[C@@H]2O)C[C@@H]2O[C@](O)(C[C@@H](O)C[C@@H](O)[C@H](O)CC[C@@H](O)C[C@@H](O)CC(=O)O[C@H]1C)C[C@H](O)[C@H]2C(=O)O [AMPHOTERICIN B]
Candida albicans
  MIC: 0.5 µM

## CC1(C)S[C@@H]2[C@H](NC(=O)[C@H](N)c3ccccc3)C(=O)N2[C@H]1C(=O)O [AMPICILLIN]
[4]
  MIC: 11.4 µM
Escherichia coli
  MIC: 11.4 µM

## CC(C)=CCc1cc(-c2coc3cc(O)cc(O)c3c2=O)ccc1O [CORYLIN]
Listeria monocytogenes
  MIC: 59.1 µM

## CC(C)=CCc1cc(-c2coc3c(CC=C(C)C)c(O)ccc3c2=O)ccc1O [ERYSUBIN F]
Staphylococcus aureus [5]
  MIC: 256 µM
[6]
  MIC: 32 µM (≈ 12.5 µg/mL)
Staphylococcus aureus [3]
  MIC: 15.4 µM
[4]
  MIC: > 82 µM
Escherichia coli
  MIC: > 82 µM
Candida albicans
  MIC: > 82 µM

## CN[C@H](CC(C)C)C(=O)N[C@H]1C(=O)N[C@@H](CC(N)=O)C(=O)N[C@H]2C(=O)N[C@H]3C(=O)N[C@H](C(=O)N[C@H](C(=O)O)c4cc(O)cc(O)c4-c4cc3ccc4O)[C@H](O)c3ccc(c(Cl)c3)Oc3cc2cc(c3O[C@@H]2O[C@H](CO)[C@@H](O)[C@H](O)[C@H]2O[C@H]2C[C@](C)(N)[C@H](O)[C@H](C)O2)Oc2ccc(cc2Cl)[C@H]1O [VANCOMYCIN]
Staphylococcus aureus [3]
  MIC: 0.5 µM

## CC(C)=CCc1c(O)cc2occ(-c3ccc(O)cc3)c(=O)c2c1O [WIGHTEONE]
Listeria monocytogenes
  MIC: 29.6 µM
